Laboratory results: ChEMBL document CHEMBL1137402, “Synthesis and biological evaluation of 2-(3',4',5'-trimethoxybenzoyl)-3-amino 5-aryl thiophenes as a new class of tubulin inhibitors” (J Med Chem, 2006)
Activity calls are given as the source filed them. The rule behind the calls is not given here.

Tests used:
Tubulin (Homo sapiens) = Tubulin (Homo sapiens) (UniProt P68371+Q9H4B7+P0DPH7+P68366+Q13509+Q71U36+P04350+Q3ZCM7+P07437+P68363+Q9BQE3+Q6PEY2+Q13885+Q9BVA1+Q9BUF5); assay: Inhibition of [3H]colchicine binding to tubulin at 1 uM; type: protein-complex assay
In short: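 Binding of [3H]colchicine to tubulin. Tubulin at 1 µM, [3H]colchicine at 5 µM, inhibitor at 1 µM. Read-out is percent inhibition of colchicine binding.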

CCRF-CEM = assay: Antiproliferative activity against human CEM cells; type: functional, cell-based
FM3A = assay: Antiproliferative activity against mouse FM3A cells; type: functional, cell-based
MOLT-4 = assay: Antiproliferative activity against human Molt4/C8 cells; type: functional, cell-based
In short: (§1)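 Tumor cell proliferation assay. IC50 is the compound concentration giving 50% inhibition of proliferation, taken from dose-response curves. Reported as mean ± SE from at least three independent experiments.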

HL-60 [1] = assay: Cell cycle arrest in HL60 cells by accumulation at S phase at 8 nM; type: functional, cell-based; conditions: Homo sapiens
In short: (§2)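 HL60 acute myeloblastic leukemia cells exposed to compound for 24 h, then stained with propidium iodide and analyzed by flow cytometry. Populations scored in sub-G0-G1 (apoptotic), G0-G1, S and G2-M phases, relative to untreated control cells.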

HL-60 [2] = assay: Induction of apoptosis in HL60 cells by arrest at sub G0/G1 phase at 8 nM; type: functional, cell-based; conditions: Homo sapiens; in short: as §2
Tubulin = assay: Inhibition of tubulin polymerization; type: functional, Homo sapiens
In short: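 Tubulin assembly assay with tubulin at 10 µM. IC50 taken for inhibition of polymerization.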

L1210 = assay: Antiproliferative activity against mouse L1210 cells; type: functional, cell-based; in short: as §1
HL-60 [3] = assay: Cell cycle arrest in HL60 cells by accumulation at G2/M phase at 40 nM; type: functional, cell-based; conditions: Homo sapiens; in short: as §2
HL-60 [4] = assay: Cell cycle arrest in HL60 cells by accumulation at G2/M phase at 8 nM; type: functional, cell-based; conditions: Homo sapiens; in short: as §2
HL-60 [5] = assay: Cell cycle arrest in HL60 cells by accumulation at G2/M phase at 20 nM; type: functional, cell-based; conditions: Homo sapiens; in short: as §2
HL-60 [6] = assay: Cell cycle arrest at HL60 cells by accumulation at sub G0/G1 phase at 20 nM; type: functional, cell-based; conditions: Homo sapiens; in short: as §2
HL-60 [7] = assay: Cell cycle arrest in HL60 cells by accumulation at G2/M phase at 15 nM; type: functional, cell-based; conditions: Homo sapiens; in short: as §2
HL-60 [8] = assay: Induction of apoptosis in HL60 cells by arrest at sub G0/G1 phase at 15 nM; type: functional, cell-based; conditions: Homo sapiens; in short: as §2

| SMILES | inhibition (Tubulin (Homo sapiens)) [%] | IC50 (CCRF-CEM) [nM] | IC50 (FM3A) [nM] | IC50 (MOLT-4) [nM] | IC50 (Tubulin) [nM] | IC50 (L1210) [nM] | also measured |
| --- | --- | --- | --- | --- | --- | --- | --- |
| COc1cc(C(=O)c2sc(-c3ccccc3)cc2N)cc(OC)c1OC | 81 | 4.5 | 13 | 5.3 | 1200 | 11 | Activity (HL-60 [1]): Active; Activity (HL-60 [2]): Active; Activity (HL-60 [3]): Active; Activity (HL-60 [4]): Active |
| COc1cc(C(=O)c2sc(-c3ccc(Cl)cc3)cc2N)cc(OC)c1OC | – | 70 | 90 | 77 | – | 93 | – |
| COc1cc(C(=O)c2sc(-c3ccc(C)cc3)cc2N)cc(OC)c1OC | 80 | 15 | 16 | 16 | 1100 | 18 | – |
| COc1cc(C(=O)c2sc(-c3ccccc3Cl)cc2N)cc(OC)c1OC | 76 | 16 | 34 | 17 | 1200 | 20 | – |
| COc1ccc(-c2cc(C(=O)c3cc(OC)c(OC)c(OC)c3)c(N)s2)cc1 | – | – | – | – | 1100 | – | – |
| COc1cc(C(=O)c2sc(-c3ccc(Cl)c(Cl)c3)cc2N)cc(OC)c1OC | – | 290 | 400 | 270 | – | 260 | – |
| COc1cccc(-c2cc(C(=O)c3cc(OC)c(OC)c(OC)c3)c(N)s2)c1 | – | – | – | – | 1200 | – | – |
| COc1ccc(-c2cc(N)c(C(=O)c3cc(OC)c(OC)c(OC)c3)s2)cc1 | 60 | 19 | 31 | 18 | 1100 | 45 | – |
| COc1cc(C(=O)c2cc(-c3ccc(F)cc3)sc2N)cc(OC)c1OC | – | – | – | – | 860 | – | – |
| COc1cc(C(=O)c2sc(-c3ccc(Br)cc3)cc2N)cc(OC)c1OC | – | 86 | 150 | 92 | – | 100 | – |
| COc1cc(C(=O)c2sc(-c3cc(OC)c(OC)c(OC)c3)cc2N)cc(OC)c1OC | – | 840 | 3500 | 1200 | – | 2300 | – |
| COc1cc(C(=O)c2sc(-c3ccc([N+](=O)[O-])cc3)cc2N)cc(OC)c1OC | – | 99 | 64 | 110 | – | 100 | – |
| COc1cc(C(=O)c2sc(-c3ccc(I)cc3)cc2N)cc(OC)c1OC | – | 150 | 420 | 190 | – | 400 | – |
| COc1cc(C(=O)c2cc(-c3ccccc3)sc2N)cc(OC)c1OC | 77 | – | – | – | 1300 | – | – |
| COc1cc(C(=O)c2sc(-c3ccncc3)cc2N)cc(OC)c1OC | – | 110 | 150 | 88 | – | 180 | – |
| COc1cc(C(=O)c2sc(-c3ccc(-c4ccccc4)cc3)cc2N)cc(OC)c1OC | – | > 10000 | > 10000 | > 10000 | – | > 10000 | – |
| COc1ccc(/C=C\c2cc(OC)c(OC)c(OC)c2)cc1O [COMBRETASTATIN A4] | – | – | – | 1.6 | – | 2.8 | – |
| COc1cc(C(=O)c2sc(-c3cccs3)cc2N)cc(OC)c1OC | 80 | 9.4 | 1.7 | 8.9 | 1200 | 9.8 | Activity (HL-60 [5]): Active; Activity (HL-60 [6]): Active |
| COc1cc(C(=O)c2sc(-c3ccc(F)cc3)cc2N)cc(OC)c1OC | 70 | 15 | 16 | 12 | 1500 | 20 | – |
| COc1ccc(-c2cc(N)c(C(=O)c3cc(OC)c(OC)c(OC)c3)s2)cc1OC | 53 | 20 | 72 | 20 | 1100 | 40 | – |
| COc1cc(C(=O)c2sc(-c3ccc(C(F)(F)F)cc3)cc2N)cc(OC)c1OC | – | 270 | 540 | 250 | – | 370 | – |
| CCOc1ccc(-c2cc(N)c(C(=O)c3cc(OC)c(OC)c(OC)c3)s2)cc1 | – | 270 | 510 | 240 | – | 590 | – |
| COc1cccc(-c2cc(N)c(C(=O)c3cc(OC)c(OC)c(OC)c3)s2)c1 | 81 | 16 | 36 | 17 | 640 | 22 | – |
| COc1cc(C(=O)c2cc(-c3ccc(C)cc3)sc2N)cc(OC)c1OC | 90 | – | – | – | 800 | – | – |
| COc1cc(C(=O)c2sc(-c3ccsc3)cc2N)cc(OC)c1OC | 81 | 9.6 | 3.7 | 8.8 | 1300 | 12 | Activity (HL-60 [5]): Active; Activity (HL-60 [6]): Active |
| COc1cc(C(=O)c2sc(-c3cccc([N+](=O)[O-])c3)cc2N)cc(OC)c1OC | 74 | 5.9 | 17 | 7.5 | 970 | 11 | Activity (HL-60 [7]): Active; Activity (HL-60 [8]): Active |
